Screening data as filed in PubChem BioAssay.
Shown are actives, neighbours in structure and some others; about 1.8% of the full set was active somewhere.
DNMT1 block = inhibitors of human DNMT1 | 360,000 compounds, 0.83% hits | DNMT1 molecular beacon, Hinp1I cleavage, fluorescence | inhibition (reported as % activation of signal), % at 10 µM | P26358; in the data active means inhibition above about 50%
SUMO1 PPI mod = SUMO1-SIM interaction modulation. 360,000 compounds, 0.33% hits. inhibition, % at 20 µM. AID 602429. SUMO1 binding to a labelled peptide, TR-FRET, 1 h. P63165; in the data active means inhibition above about 37%
Target sequence (P63165 whole entry, looked up): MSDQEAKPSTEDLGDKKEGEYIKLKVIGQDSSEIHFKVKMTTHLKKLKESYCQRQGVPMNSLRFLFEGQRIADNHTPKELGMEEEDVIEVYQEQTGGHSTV
STEP block = STEP (human) phosphatase inhibition | inhibition, % at 20 µM | recombinant STEP, OMFP fluorogenic substrate, fluorescence | 360,000 compounds, 0.25% hits;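 active means inhibition at 20 µM, scaled per plate between control wells, above about 37%, limit read from the data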;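 further: 0% = DMSO with enzyme and substrate and 100% = substrate only without enzyme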
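material = STEP tyrosine phosphatase | reagent = fluorogenic phosphatase substrate OMFP at 25 µM final | doses = single compound dose of 20 µM, 1% DMSO final | schedule = 20 min reaction, room temperature, in the dark | measured by = fluorescence, 480/540 nm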
Scp1 inh = blocks human Scp-1 phosphatase activity. Recombinant Scp1, phosphopeptide, malachite green phosphate absorbance. 340,000 compounds, 0.88% hits. inhibition, % at 20 µM. AID 493091. Q9GZU7;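 active means inhibition above about 50% at 20 µM, limit read from the data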;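 further: plate controls were DMSO wells with enzyme for no effect and wells lacking enzyme for full effect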
Target sequence (Q9GZU7 76-261 limits assumed): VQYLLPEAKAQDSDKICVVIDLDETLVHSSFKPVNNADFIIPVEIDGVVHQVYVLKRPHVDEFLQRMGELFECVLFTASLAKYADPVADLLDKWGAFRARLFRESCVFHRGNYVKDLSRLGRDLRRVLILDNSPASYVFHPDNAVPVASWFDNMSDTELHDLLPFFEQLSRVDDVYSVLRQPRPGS
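System: truncated SCP-1 phosphatase (76-261aa); medium: Tris acetate buffer pH 5.5 with MgCl2 and Tween-20; incubation: 45 min room-temperature reaction, 5 min colour, 30 min stabiliser; compound: single 20 µM dose, 1% DMSO; reagent: Phosphorylated 17-residue peptide substrate; read-out: % inhibition at 20 µM; technique: colorimetric free-phosphate detection, absorbance 630 nm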
LMPTP block = LMPTP (human) inhibition; recombinant LMPTP-A, OMFP fluorogenic substrate, fluorescence intensity; inhibition, % at 20 µM; 360,000 compounds, 0.22% hits;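 active means compounds that cut the enzyme signal by at least half of the control window in the single-dose screen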;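 further: plate controls were DMSO wells with enzyme plus substrate for no effect and substrate without enzyme for full effect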
Target sequence (P24666 whole entry, looked up): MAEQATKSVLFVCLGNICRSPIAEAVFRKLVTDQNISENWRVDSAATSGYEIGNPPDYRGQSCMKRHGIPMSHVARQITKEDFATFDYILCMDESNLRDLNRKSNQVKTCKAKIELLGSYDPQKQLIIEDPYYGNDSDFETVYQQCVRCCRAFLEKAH
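test system = LMPTP-A | amount = 0.625 nM LMPTP-A final | reagent = fluorogenic phosphatase substrate OMFP at 400 µM final | incubation = 50 min at room temperature | benchmarks = no-enzyme low control, uninhibited high control | medium = Bis-Tris pH 6.0, DTT, detergent | signal = fluorescence intensity of OMFP turnover product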
HKDC1 inh = inhibitors of human hexokinase HKDC1; recombinant HKDC1, G6PDH/diaphorase resazurin coupled fluorescence; inhibition, % at 20 µM; 340,000 compounds, 0.16% hits;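 active means inhibition above about 35% when tested at 20 µM, limit read from the data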;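 further: plate controls were DMSO wells with enzyme for no effect and DMSO wells lacking enzyme for full effect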
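System: Recombinant HKDC1 hexokinase | Amount: HKDC1 at 5 µg/mL | Reagent: Glucose with 1 mM ATP | Doses: Single 20 µM dose | Incubation: Reaction time 90 min, room temperature, protected from light | Signal: Coupled resazurin fluorescence, excitation 525 nm, emission 613 nm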
Scp1 confirm = Scp-1 (human) inhibition, single-dose confirmed | shares compounds with Scp1 inh | recombinant SCP-1 catalytic domain, phosphate release, malachite green absorbance | inhibition, % at 20 µM | 2,500 compounds, 61% hits;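 further: plate controls were DMSO with enzyme for no effect and buffer wells lacking enzyme for full effect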
MG interference = interferes with malachite green readout, flagging false Scp-1 hits; shares compounds with Scp1 inh; Colorimetric interference counterscreen, malachite green absorbance 630 nm; apparent inhibition (interference), % at 20 µM; 2,500 tested, under 10 active; AID 540313;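 further: compounds added after enzyme reaction finished so only phosphate colour detection is probed; plate controls were DMSO wells with completed Scp-1 reaction for no effect and substrate wells lacking enzyme for full effect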
Scp-1 Tm shift = validation of human Scp-1 inhibitors by thermal shift binding | shares compounds with Scp1 inh | Recombinant SCP1, Sypro Orange thermal shift Tm | thermal shift relative to vanadate control, % at 40 µM | 1,500 compounds, 25% hits;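 active means substances whose mean melting-temperature shift, as a percentage of the reference inhibitor's shift, reaches about 5.3%, limit read from the data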;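 further: 0% = Tm of DMSO wells and 100% = Tm with sodium orthovanadate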
DNMT1 inh conf = confirmation of human DNMT1 inhibitors. shares compounds with DNMT1 block. DNMT1 molecular beacon HinP1I cleavage, fluorescence. inhibition, % at 10 µM. 2,300 compounds, 8% hits. AID 602385;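 active means average inhibition of at least 30% in the single-concentration confirmation test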
Beacon interf = counter-screen for DNMT1 inhibitors: spectral interference; shares compounds with DNMT1 block; DNMT1 molecular beacon spectral interference counterscreen, fluorescence 485/520; activation (fluorescence interference), % at 10 µM; 2,300 compounds, 1% hits;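 active means activation of at least 30% at 10 µM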;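 further: DNMT1 catalytic domain with a HinP1I cleavage step and a FAM/dabcyl DNA beacon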
Starred values were filed as active, the others as inactive; · = no result given.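 How the source made its calls, unless noted: active means inhibition of at least 30% at 20 µM; inactive means the rest.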

SMILES	DNMT1 block	SUMO1 PPI mod	STEP block	Scp1 inh	LMPTP block	HKDC1 inh	Scp1 confirm	MG interference	Scp-1 Tm shift	DNMT1 inh conf	Beacon interf
CN1CCN(C(=O)c2ccc(Cc3cn(C)c4ccccc34)nc2)CC1	-1	-5	-1	·	-2	·	·	·	·	·	·
O=C(O)c1cccc(-n2cccc2/C=C2/NC(=O)N(Cc3ccccc3F)C2=O)c1	81*	-8	7	52*	6	-1	75*	1	0	1	1
C=CCn1c(O)c(N=NC(=O)CNC(=O)/C=C/c2ccco2)c2ccccc21	93*	-6	12	90*	21	13	48*	-17	5	11	2
O=C(O)c1cc(Cl)c(Cl)cc1C(=O)N(Cc1ccccc1)Cc1ccccc1	-1	7	0	37	0	12	·	·	·	·	·
Cc1ccc(C(=O)OCC(=O)c2ccc(CC(=O)N3CCOCC3)s2)c(C)c1	55*	-3	6	72*	10	0	78*	-5	6.7*	9	2
CSc1ccc(NC(=O)CSc2nc3[nH]c(=O)cc(O)c3s2)cc1	52*	12	10	71*	48	0	40*	-21	14*	2	-2
CNC(=O)/C(C#N)=C/c1ccc(OCCOc2ccccc2)cc1	-3	-31	-2	-9	0	-3	·	·	·	·	·
Cc1cccc2sc(NC(=O)C3CCN(S(=O)(=O)c4cc([N+](=O)[O-])ccc4Cl)CC3)nc12	57*	4	12	80*	5	9	54*	-19	12*	1	-1
COc1ccc2c(N)c(C(=O)NN)[nH]c2c1	-9	-8	3	4	1	-5	·	·	·	·	·
COc1cccc(CC(=O)OCC(=O)NC(C)c2ccc(F)cc2)c1 (stereo not drawn)	1	-3	-1	-3	-1	6	·	·	·	·	·
O=C(c1ccco1)N1CCN(C(=O)c2cc(-c3ccncc3)nc3ccc(Br)cc23)CC1	-2	10	2	-5	-2	0	·	·	·	·	·
Cc1ccc2c(CC(=O)OCc3cc(=O)n4c(n3)sc3ccccc34)coc2c1	105*	4	3	66*	13	10	68*	-17	-1	5	6
O=C(O)c1cc2ccccc2cn1	4	1	3	3	14	1	·	·	·	·	·
Cc1oc(-c2ccc(F)cc2)cc1-c1nn2c(-c3ccoc3C)nnc2s1	106*	41*	5	75*	19	3	41*	-21	1	7	-2
O=C(COC(=O)/C=C/c1ccco1)Nc1ncc(C(F)(F)F)cc1Cl	71*	-2	33	76*	13	4	56*	-15	6.1*	18	3
COc1ccc(N2CC(NS(=O)(=O)c3ccc(F)cc3)CC2=O)cc1 (stereo not drawn)	-2	0	-1	-5	0	-4	-8	-11	·	·	·
NC(=O)[C@@H]1CCCCNc2c(F)cc([N+](=O)[O-])cc2C(=O)N[C@@H](CCCN=C(N)N)C(=O)NCC(=O)N1	-22	-59	3	1	-3	2	·	·	·	·	·
COc1cc(/C=C/C(=O)c2ccc([N+](=O)[O-])o2)ccc1O	11	-7	4	9	-1	34	·	·	·	·	·
